ChEMBL document CHEMBL1799966, “Synthesis and anticancer activity of oxindole derived imidazo[1,5-a]pyrazines” (Eur J Med Chem, 2011)

Assays:
Type in all cases: functional
T47D = test: Anticancer activity against human T47D cells assessed as mean cell growth at 10^-5 M after 48 hrs by SRB assay
Procedure, shortened: (§1)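 NCI-60 primary screen run to the US NCI protocol. Compound added at a single concentration of 10^-5 M and cultures incubated 48 h. The end point was sulforhodamine B (SRB) protein staining, reported as percent growth of treated cells relative to untreated control cells.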

MDA-MB-468 = test: Anticancer activity against human MDA-MB-468 cells assessed as mean cell growth at 10^-5 M after 48 hrs by SRB assay; procedure, shortened: as §1
SR = test: Anticancer activity against human SR cells assessed as mean cell growth at 10^-5 M after 48 hrs by SRB assay; procedure, shortened: as §1
IGROV-1 = test: Anticancer activity against human IGROV1 cells assessed as mean cell growth at 10^-5 M after 48 hrs by SRB assay; procedure, shortened: as §1
ACHN = test: Anticancer activity against human ACHN cells assessed as mean cell growth at 10^-5 M after 48 hrs by SRB assay; procedure, shortened: as §1
NCI-H522 = test: Anticancer activity against human NCI-H522 cells assessed as mean cell growth at 10^-5 M after 48 hrs by SRB assay; procedure, shortened: as §1
DU-145 = test: Anticancer activity against human DU145 cells assessed as mean cell growth at 10^-5 M after 48 hrs by SRB assay; procedure, shortened: as §1
MCF7 = test: Anticancer activity against human MCF7 cells assessed as mean cell growth at 10^-5 M after 48 hrs by SRB assay; procedure, shortened: as §1
COLO 205 = test: Anticancer activity against human COLO205 cells assessed as mean cell growth at 10^-5 M after 48 hrs by SRB assay; procedure, shortened: as §1
A498 = test: Anticancer activity against human A498 cells assessed as mean cell growth at 10^-5 M after 48 hrs by SRB assay; procedure, shortened: as §1

Structure (SMILES): CN1C(=O)/C(=C/c2nc(-c3ccccc3)n3ccccc23)c2ccccc21
- Activity (T47D): 85.21%

Structure (SMILES): O=C1Nc2ccccc2/C1=C\c1nc(-c2ccccc2)n2ccccc12
- Activity (MDA-MB-468): 87.51%

Structure (SMILES): COc1ccc(-c2nc(/C=C3/C(=O)N(C)c4ccccc43)c3ccccn23)cc1
- Activity (SR): 77.31%

Structure (SMILES): CN1C(=O)/C(=C/c2nc(-c3cccc(F)c3)n3ccccc23)c2ccccc21
- Activity (IGROV-1): 70.98%

Structure (SMILES): COc1ccc(-c2nc(/C=C3/C(=O)Nc4ccccc43)c3ccccn23)cc1
- Activity (ACHN): 72.54%

Structure (SMILES): COc1ccc(-c2nc(/C=C3/C(=O)N(C)c4ccccc43)c3ccccn23)cc1OC
- Activity (NCI-H522): 103.43%

Structure (SMILES): Cc1ccc(-c2nc(/C=C3/C(=O)Nc4ccc(F)cc43)c3ccccn23)cc1
- Activity (DU-145): 74.57%

Structure (SMILES): Cc1ccc(-c2nc(/C=C3/C(=O)Nc4ccccc43)c3ccccn23)cc1
- Activity (DU-145): 78.55%

Structure (SMILES): COc1ccc(-c2nc(/C=C3/C(=O)Nc4ccccc43)c3ccccn23)cc1OC
- Activity (MCF7): 82.66%

Structure (SMILES): O=C1Nc2ccc(F)cc2/C1=C\c1nc(-c2ccccc2F)n2ccccc12
- Activity (DU-145): 80.9%

Structure (SMILES): COc1cc(-c2nc(/C=C3/C(=O)N(C)c4ccccc43)c3ccccn23)cc(OC)c1OC
- Activity (SR): 98.17%

Structure (SMILES): CN1C(=O)/C(=C/c2nc(-c3ccccc3F)n3ccccc23)c2cc(F)ccc21
- Activity (COLO 205): 99.95%

Structure (SMILES): O=C1Nc2ccccc2/C1=C\c1nc(-c2ccc(F)cc2)n2ccccc12
- Activity (MDA-MB-468): 39.31%

Structure (SMILES): O=C1Nc2ccc(F)cc2/C1=C\c1nc(-c2ccc(F)cc2)n2ccccc12
- Activity (A498): 97.53%

Structure (SMILES): COc1ccc(-c2nc(/C=C3/C(=O)Nc4ccc(F)cc43)c3ccccn23)cc1
- Activity (MCF7): 101.96%

Structure (SMILES): Cc1ccc(-c2nc(/C=C3/C(=O)N(C)c4ccc(F)cc43)c3ccccn23)cc1
- Activity (NCI-H522): 99.39%

Structure (SMILES): CN1C(=O)/C(=C/c2nc(-c3ccccc3F)n3ccccc23)c2ccccc21
- Activity (DU-145): 84.72%
